Screens: PubChem BioAssay, several laboratories
bCat nuc transl = alters nuclear translocation of beta-catenin in HeLa cells. immunofluorescence imaging. nuclear translocation activity, % at 5 µM. 190,000 compounds, 0.3% hits;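 active = nuclear translocation activity above 50% at 5 µM, with a well cell count of 50 or more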;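 also: per-cell ratio of nuclear to cytoplasmic median beta-catenin stain intensity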
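Test system: HeLa cells, endogenous beta-catenin; Compound: single 5 µM dose plus 0.02–20 µM confirmation series; Times: compound exposure 24 h at 37°C; Signal: fluorescence imaging of beta-catenin antibody stain plus DAPI; Read-out: % activation, nuclear-to-cytoplasmic median beta-catenin signal ratio per cell.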
HSV augment = increases HSV replication in cells; HSV replication augmentation in cells, fold increase; maximum fold increase; 220,000 compounds, 0.005% hits; AID 1956; in the data active = maximum fold increase above about 1.5; tested in PC3 cells
MT stabilize HCS = microtubule stabilization, imaging screen; AID 2205; 200,000 compounds, 0.83% hits; HeLa tubulin immunostaining HCS, 24 h; share of cells brighter than vehicle mean+2SD; % tubulin-high responders, % at 10 µM;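 active = plate Z-score above 3 for both tubulin-high and condensed-nucleus cell shares, with cell loss under 80%, at 10 µM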;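 also: anti alpha tubulin signal scored within the nucleus-defined area of each cell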
L major viab = inhibitors of Leishmania major promastigote growth; inhibition, % at 10 µM; 200,000 compounds, 9% hits; Leishmania major promastigotes, resazurin fluorescence viability; AID 1063; in the data active = inhibition above about 50%;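 also: promastigotes grown with compound for 44 hours at 28 °C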
Dynein transport = dynein cargo transport inhibition. AID 1381. 220,000 compounds, 0.47% hits. 3617.4 mouse cells, GR-EGFP nuclear translocation imaging; test concentration mostly 20 µM; stimulated with dexamethasone, 1 µM; active compounds read low. z-score, hits read low;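 active = plate z-score of nuclear minus cytoplasmic receptor signal below a set negative limit, without overly bright fluorescence or cell loss, cut at about -3.5 in these data, passing the limit was not always enough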;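 also: z-score of nuclear minus cytoplasmic ring GR-EGFP intensity difference per well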
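medium = tetracycline-free induction medium containing charcoal-stripped FBS | probe or stimulus = dexamethasone, 1.0 µM final | timing = 48 h induction, then 1 h compound, then 30 min agonist, 37 °C | detection = automated 10x imaging of fixed Hoechst-stained cells | read-out basis = nuclear versus cytoplasmic GR-EGFP signal, averaged per well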
Each line names hits and unclear results; the compound was inactive in the other large screens. Only some compounds are listed: those with a hit (about 8.9% of all), similar ones and a draw of the others.

Oc1ccc(CN2CCN(Cc3ccccc3)CC2)c2cccnc12	L major viab 100 (no result: bCat nuc transl)
Cc1cc(N2CCN(C)CC2)nc2ccc(NC(=S)N3CCN(c4ccc(Cl)cc4)CC3)cc12	L major viab 100
Cc1cc(C)cc(NC2=NC3(CCCCC3)N=C(N)N2)c1	MT stabilize HCS 47
CCOc1ccc(NC2=C(OC)C(=O)c3ccccc3C2=O)cc1	none
O=C(CSc1nc2cc(Cl)ccc2s1)NCc1ccc2c(c1)OCO2	L major viab 75.7 (no result: bCat nuc transl)
COc1ccc(C(=O)COC(=O)C2CCCN2C(=O)C23CC4CC(CC(C4)C2)C3)cc1 (stereo not given)	L major viab 55.2
CCNC(=O)c1ccc(C2SCC(=O)N2CCc2ccccc2)cc1 (stereo not given)	none
NC(=O)COc1ccccc1/C=C1/SC(=O)N(CC(=O)N2CCc3ccccc3C2)C1=O	L major viab 95.4 (no result: HSV augment)
CCOC(=O)c1cnc(Nc2nc3ccccc3o2)nc1CN1CCN(C)CC1	L major viab 76.5 (no result: HSV augment)
CCOC(=O)C1(Cc2ccc(OC)cc2)CCN(C(=O)Cn2cnnn2)CC1	none
COc1cccc(/C=N/NC(=O)CCn2c3ccccc3c3ccccc32)c1	none
Oc1cccc(Nc2nc(NCC3CCCO3)c3ccccc3n2)c1 (stereo not given)	L major viab 100.3 (no result: bCat nuc transl)
CCOc1cccc(OCCCCn2ccnc2)c1	L major viab 87
O=C1CC(c2ccccc2)CC2=C1CN(C1CCCCC1)CN2 (stereo not given)	MT stabilize HCS 51, L major viab 82
CN1CCN(S(=O)(=O)c2cnccc2N2CCN(c3cccc(Cl)c3)CC2)CC1	none (no result: bCat nuc transl)
COC(=O)c1ccc(NC(=S)Nc2ccccc2)cc1	none
O=C(Oc1nsnc1N1CCOCC1)c1ccccc1	none (no result: bCat nuc transl)
CCOC(=O)CN(C(=O)CSc1nnc(Cc2ccccc2)n1-c1ccc(C)cc1)c1ccccc1	L major viab 99
Cc1nc2ccc(S(=O)(=O)Nc3cc(-c4nc5cccnc5s4)ccc3C)cc2s1	MT stabilize HCS 21
CCC1=NN(C(=O)Cc2ccc(OC)cc2)C(O)(C(F)(F)F)C1 (stereo not given)	none
CC(C)(C)n1nnnc1C(c1ccc(F)cc1)N1CCC(C(N)=O)CC1 (stereo not given)	none
O=Cc1ccc(Oc2ncccn2)cc1	none
CN(C)CCCNc1nc(-c2ccccc2)nc2ccccc12	none (no result: MT stabilize HCS, L major viab)
COCCCNCCOCCOc1ccccc1-c1ccccc1	none (no result: HSV augment)
C=CCN(c1ccc(C(=O)Nc2ccc(C)c(C)c2)cc1)S(C)(=O)=O	L major viab 55
CCN(C(=S)Nc1cc(S(=O)(=O)N2CCOCC2)ccc1Cl)c1cccc2ccccc12	L major viab 65
O=C(NC1CC1)C1=C[C@@H](C2CCCCC2)C[C@@H](OCc2ccc(CO)cc2)O1	L major viab 98
Cc1cc(C)[n+](C)n1CC(O)Cn1c2ccccc2c2ccccc21 (stereo not given)	none
C=C(C)CNC(=S)N=Nc1c(O)[nH]c2ccc([N+](=O)[O-])cc12	L major viab 78
Cc1cc(NC(=O)c2ccc(S(=O)(=O)N3CCc4ccccc43)cc2)no1	none
COc1ccccc1N(CC(O)Cn1nc(C)cc1C)S(=O)(=O)c1ccccc1 (stereo not given)	none
Cc1ccc(NC(=S)N(CCCN2CCN(C)CC2)Cc2cccs2)cc1	none
CCC(=O)NC(c1cccc([N+](=O)[O-])c1)c1c(O)ccc2ccccc12 (stereo not given)	none
Cc1noc(C)c1S(=O)(=O)NCCN1CCN(c2ccccc2)CC1	none
COc1ccccc1CNc1cc(CSc2ccc(Cl)cc2)nc(C)n1	L major viab 57 (no result: bCat nuc transl)
Cc1cnc(C(=O)OCC(=O)N2c3ccccc3NC(=O)C2(C)C)cn1	none
CC(C)n1nnnc1C(c1ccc(F)cc1)N1CCN(C2CCCC2)CC1 (stereo not given)	none
CCOc1ccc2ccccc2c1CNc1nnnn1C	none
CCOC(=O)C(CCCOc1ccc(C)cc1)C(=O)OCC	none (no result: bCat nuc transl)
OC(COCc1ccccc1)CN1CCN(c2ccccc2F)CC1 (stereo not given)	L major viab 52
O=C(O)CSc1ncnc2sc(-c3ccccc3)cc12	none
NC(=O)c1ccccc1NC(=O)CCc1ccccc1	none
O=C(COC(=O)c1cccc(S(=O)(=O)N2CCc3ccccc32)c1)NCc1ccco1	none
Cc1cccc(N2CCN(C(=S)Nc3ccc4nc(N5CCN(C)CC5)cc(C)c4c3)CC2C)c1 (stereo not given)	L major viab 98
C=CCn1c(SCC(=O)Nc2cc(C)on2)nc2sc3c(c2c1=O)CCCC3	none (no result: HSV augment)
Brc1ccc(OCCCCCN2CCOCC2)cc1	L major viab 98
CN1C(=O)CCC1(O)c1ccccc1 (stereo not given)	none
O=C(N/N=C\c1ccc(Cl)cc1Cl)c1sccc1-n1cccc1	L major viab 100 (no result: bCat nuc transl)
CC1(C)CC(=O)CC2(C1)NCC(c1ccccc1)c1c2[nH]c2ccccc12 (stereo not given)	none
CCOC(=O)N1CCN(C(=O)Nc2ccc3nc(C)sc3c2)CC1	none
CCOc1cc2[nH]c(=S)n(CCN3CCCCC3CC)c(=O)c2cc1OCC (stereo not given)	none (no result: bCat nuc transl)
O=C(Cc1ccccc1)Nc1ccc(C(=O)O)cc1	none
COC(=O)CCSc1cc(NCCOC(C)=O)c([N+](=O)[O-])c2nonc12	L major viab 84.0
CCCCN1C(N)=NC[C@@H]1Cc1ccc(O)cc1	none (no result: MT stabilize HCS, L major viab)
CCOC(=O)c1sc(/N=C/N(C)C)c(C(=O)OCC)c1C	none
CCOC(=O)c1ccc(NC(=O)c2ccc(CN3CCOCC3)cc2)cc1	L major viab 84.1
Cc1cc(NCCCN2CCOCC2)n2ncc(-c3ccccc3)c2n1	none
Cc1cc(C)c(OCC(=O)N/N=C/c2ccc3c(c2)OCO3)c(C)c1	MT stabilize HCS 26.0
Cc1cccc2sc(NNC(=O)c3ccc(S(=O)(=O)N4CC(C)CC(C)C4)cc3)nc12 (stereo not given)	L major viab 99.4
Cc1ccc(-c2cc(C(=O)N/N=C/c3c[nH]c4ccccc34)[nH]n2)cc1	MT stabilize HCS 17
COc1ccc(N(CC(=O)N2CCc3ccccc32)S(=O)(=O)c2c(C)noc2C)cc1	none
CCN(CC(=O)Nc1ccc2c(c1)OC(F)(F)O2)Cc1nc2ccccc2c(=O)[nH]1	none
COc1cc(/C=C/C(=O)NC(C)(C)C)ccc1OCc1ccccc1	none
CC1CN(S(=O)(=O)c2ccc(C(=O)Nc3nnc(-c4ccco4)o3)cc2)CC(C)O1 (stereo not given)	none
O=C(NCCOc1ccccc1Cl)C(=O)c1c[nH]c2ccccc12	none
